Measurements from ChEMBL document CHEMBL1145092, “Soft antimicrobial agents: synthesis and activity of labile environmentally friendly long chain quaternary ammonium compounds” (J Med Chem, 2003).

What was measured:
Staphylococcus aureus [1] = assay: Minimum concentration required to inhibit Staphylococcus aureus ATCC 25923; type: functional
Summary of the method: (§1)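 Broth doubling-dilution MIC in Mueller Hinton broth against ATCC quality-control strains, incubated 24 h at 37 °C in ambient air. Poorly water-soluble compounds were dissolved in minimal DMSO. Values are in µg/mL.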

Escherichia coli = assay: Minimum concentration required to inhibit Escherichia coli ATCC 25922; type: functional; summary of the method: as §1
Enterococcus faecalis = assay: Minimum concentration required to inhibit Enterococcus faecalis ATCC 29212; type: functional; summary of the method: as §1
Pseudomonas aeruginosa = assay: Minimum concentration required to inhibit Pseudomonas aeruginosa ATCC 27853; type: functional; summary of the method: as §1
[2] = Half life (t1/2) was determined; type: ADME
Summary of the method: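 Hydrolytic stability: compound from a 0.1 mg/mL ethanol stock was spiked into 10 mM phosphate buffer, pH 6, and held at 60 °C (±0.2 °C). Periodic HPLC or LC-MS/MS analysis was run, and k_obs came from linear regression of peak integration (n = 3). Selected compounds were also tested in diluted (1:4) agar at 37 °C.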

Staphylococcus aureus [3] = assay: Tested for antibacterial activity against Staphylococcus aureus; type: functional

Row | MIC (Staphylococcus aureus [1]) | MIC (Escherichia coli) | MIC (Enterococcus faecalis) | MIC (Pseudomonas aeruginosa) | Log t1/2 [2] | Log 1/MIC (Staphylococcus aureus [3]) | SMILES | MLC (Staphylococcus aureus [1]) | MLC (Escherichia coli) | MLC (Enterococcus faecalis) | MLC (Pseudomonas aeruginosa)
1 | 8 µg/mL | 62 µg/mL | 4 µg/mL | 250 µg/mL | 1.17 | -0.9 | CCCCCCCC/C=C/CCCCCCCC(=O)OCC[n+]1ccccc1.[Br-] | 16 µg/mL | 125 µg/mL | 62 µg/mL | 250 µg/mL
2 | 250 µg/mL | > 1000 µg/mL | 250 µg/mL | > 1000 µg/mL |  | 0.42 | CCCCCCCCCCCCCCCCOC(=O)CC[n+]1ccccc1 | 250 µg/mL | >1000 µg/mL | 500 µg/mL | >1000 µg/mL
3 | > 12800 µg/mL | > 12800 µg/mL | > 12800 µg/mL | > 12800 µg/mL | -1.1 | -4.1 | CCCCCCCCCCCCCCCCCCOC(=O)C[n+]1ccccc1 | >12800 µg/mL | >12800 µg/mL | >12800 µg/mL | >12800 µg/mL
4 | 32 µg/mL | 125 µg/mL | 64 µg/mL | 1000 µg/mL |  |  | CCCCCCCCCCCC(=O)OCC[N+](CC)(CC)CC.CCCCCCCCCCCC(=O)OCC[n+]1ccccc1.[Br-].[Br-] | 125 µg/mL | 250 µg/mL | 64 µg/mL | 1000 µg/mL
5 | 4 µg/mL | 250 µg/mL | 16 µg/mL |  |  |  | CCCCCCCCCCCC(=O)OCC[N+](CCCC)(CCCC)CCCC.CCCCCCCCCCCCCCCC(=O)OCC[N+](CCCC)(CCCC)CCCC.[Br-].[Br-] | 32 µg/mL | 500 µg/mL | 16 µg/mL | >2000 µg/mL
6 | < 0.25 µg/mL | 1000 µg/mL | < 0.25 µg/mL | 1000 µg/mL | 0.81 | 0.6 | CCCCCCCCCCCCCCCCCCNC(=O)C[n+]1ccccc1 | 4 µg/mL | >2000 µg/mL | 8 µg/mL | >2000 µg/mL
7 | 2 µg/mL | 125 µg/mL | 4 µg/mL | 250 µg/mL | 0.12 | -0.3 | CCCCCCCCCCCCCCCC(=O)OCC[N+](CCCC)(CCCC)CCCC | 2 µg/mL | 250 µg/mL | 8 µg/mL | 1000 µg/mL
8 | 12800 µg/mL | 6400 µg/mL | > 12800 µg/mL | 6400 µg/mL | -0.9 | -4.1 | CCCCCCCCCCCCCCCCOC(=O)C[n+]1ccccc1 | 12800 µg/mL | 12800 µg/mL | >12800 µg/mL | 6400 µg/mL
9 | 8 µg/mL | 500 µg/mL | 32 µg/mL | > 2000 µg/mL |  |  | CCCCCCCCCCCC(=O)OCC[N+](CC)(CC)CC.CCCCCCCCCCCCCCCC(=O)OCC[N+](CC)(CC)CC.[Br-].[Br-] | 16 µg/mL | 500 µg/mL | 125 µg/mL | >2000 µg/mL
10 | 16 µg/mL | 125 µg/mL | 32 µg/mL | 500 µg/mL |  |  | CCCCCCCCCCCC(=O)OCC[N+](CC)(CC)CC.CCCCCCCCCCCC(=O)OCC[N+](CCCC)(CCCC)CCCC.CCCCCCCCCCCC(=O)OCC[n+]1ccccc1.CCCCCCCCCCCCNC(=O)C[n+]1ccccc1.[Br-].[Br-].[Br-].[Br-] | 250 µg/mL | 250 µg/mL | 32 µg/mL | 1000 µg/mL
11 | 8 µg/mL | 125 µg/mL | 32 µg/mL | > 2000 µg/mL |  |  | CCCCCCCCCCCC(=O)OCC[n+]1ccccc1.CCCCCCCCCCCCCCCC(=O)OCC[n+]1ccccc1.CCCCCCCCCCCCCCCCCC(=O)OCC[n+]1ccccc1.[Br-].[Br-].[Br-] | 16 µg/mL | 250 µg/mL | 32 µg/mL | >2000 µg/mL
12 | 8 µg/mL | 125 µg/mL | 8 µg/mL | 500 µg/mL |  |  | CCCCCCCCCCCCCCCCCCNC(=O)C[n+]1ccccc1.CCCCCCCCCCCCNC(=O)C[n+]1ccccc1.[Cl-].[Cl-] | 32 µg/mL | 125 µg/mL | 16 µg/mL | 500 µg/mL

The next lines start with the compound.

Row | SMILES | MIC (Staphylococcus aureus [1]) | MIC (Escherichia coli) | MIC (Enterococcus faecalis) | MIC (Pseudomonas aeruginosa) | Log t1/2 [2] | Log 1/MIC (Staphylococcus aureus [3]) | MLC (Staphylococcus aureus [1]) | MLC (Escherichia coli) | MLC (Enterococcus faecalis) | MLC (Pseudomonas aeruginosa)
13 | CC(=O)OC[n+]1ccccc1.[Cl-] | 3200 µg/mL | 3200 µg/mL | 320 µg/mL | 3200 µg/mL |  |  | 3200 µg/mL | 3200 µg/mL | 3200 µg/mL | 3200 µg/mL
14 | CC[N+](CC)(CC)CCO.[Br-] | > 1000 µg/mL | > 1000 µg/mL | > 1000 µg/mL | > 1000 µg/mL |  |  | >1000 µg/mL | >1000 µg/mL | >1000 µg/mL | >1000 µg/mL
15 | CCCCCCOC(=O)C[n+]1ccccc1 | > 12800 µg/mL | > 12800 µg/mL | > 12800 µg/mL | > 12800 µg/mL | 0.15 | -4.1 | >12800 µg/mL | >12800 µg/mL | >12800 µg/mL | >12800 µg/mL
16 | CCCCCCCCCCCC(=O)OCC[N+](C)(C)C | 16 µg/mL | 64 µg/mL | 16 µg/mL | 250 µg/mL |  |  | 16 µg/mL | 64 µg/mL | 64 µg/mL | 250 µg/mL
17 | CCOC(=O)C(C)[n+]1ccccc1 (stereo not drawn) | > 12800 µg/mL | > 12800 µg/mL | > 12800 µg/mL | > 12800 µg/mL |  |  | >12800 µg/mL | >12800 µg/mL | >12800 µg/mL | >12800 µg/mL
18 | O=C(O)C[n+]1ccccc1 | 6400 µg/mL | 12800 µg/mL | 12800 µg/mL | 12800 µg/mL |  |  | 12800 µg/mL | 12800 µg/mL | 12800 µg/mL | 12800 µg/mL
19 | OCCC[n+]1ccccc1 | > 2000 µg/mL | > 2000 µg/mL | > 2000 µg/mL | > 2000 µg/mL |  |  | >2000 µg/mL | >2000 µg/mL | >2000 µg/mL | >2000 µg/mL
20 | O=C(O)CC[n+]1ccccc1 | > 1000 µg/mL | > 1000 µg/mL | > 1000 µg/mL | > 1000 µg/mL |  |  | >1000 µg/mL | >1000 µg/mL | >1000 µg/mL | >1000 µg/mL
21 | C[N+](C)(C)CCO [CHOLINE] | > 2000 µg/mL | > 2000 µg/mL | > 2000 µg/mL | > 2000 µg/mL |  |  | >2000 µg/mL | >2000 µg/mL | >2000 µg/mL | >2000 µg/mL
22 | CCOC(=O)C[n+]1ccccc1 | > 12800 µg/mL | > 12800 µg/mL | > 12800 µg/mL | > 12800 µg/mL |  |  | >12800 µg/mL | >12800 µg/mL | >12800 µg/mL | >12800 µg/mL
